Data published in PubChem BioAssay AID588418 (The Scripps Research Institute Molecular Screening Center, 2011).
Active and inactive are the calls of the source.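 The calls were made as follows: active = IC50 at or below 1000 nM; inactive = IC50 above 1000 nM.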

Target: Protein-arginine deiminase type-4 (Homo sapiens) (UniProt Q9UM07)
Assay: PAD4 enzyme inhibition potency, late-stage follow-up, biochemical, BAEE substrate, citrulline absorbance, 7-point 0-10 µM (AID 588418)
Details: recombinant PAD4, BAEE citrulline colorimetric absorbance
Outline: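 Assay system: recombinant PAD4 / Reagent: BAEE substrate at 10 mM / Doses: 7-concentration series spanning 0 to 10 µM compound / Schedule: 15 min enzyme–compound pre-incubation plus 15 min substrate reaction, 37 °C / Technique: colorimetric citrulline absorbance at 540 nm, diacetyl monoxime/thiosemicarbazide reagent / Replication: two repeats per concentration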

Sequence of Protein-arginine deiminase type-4 (Homo sapiens) (Q9UM07 whole entry, looked up): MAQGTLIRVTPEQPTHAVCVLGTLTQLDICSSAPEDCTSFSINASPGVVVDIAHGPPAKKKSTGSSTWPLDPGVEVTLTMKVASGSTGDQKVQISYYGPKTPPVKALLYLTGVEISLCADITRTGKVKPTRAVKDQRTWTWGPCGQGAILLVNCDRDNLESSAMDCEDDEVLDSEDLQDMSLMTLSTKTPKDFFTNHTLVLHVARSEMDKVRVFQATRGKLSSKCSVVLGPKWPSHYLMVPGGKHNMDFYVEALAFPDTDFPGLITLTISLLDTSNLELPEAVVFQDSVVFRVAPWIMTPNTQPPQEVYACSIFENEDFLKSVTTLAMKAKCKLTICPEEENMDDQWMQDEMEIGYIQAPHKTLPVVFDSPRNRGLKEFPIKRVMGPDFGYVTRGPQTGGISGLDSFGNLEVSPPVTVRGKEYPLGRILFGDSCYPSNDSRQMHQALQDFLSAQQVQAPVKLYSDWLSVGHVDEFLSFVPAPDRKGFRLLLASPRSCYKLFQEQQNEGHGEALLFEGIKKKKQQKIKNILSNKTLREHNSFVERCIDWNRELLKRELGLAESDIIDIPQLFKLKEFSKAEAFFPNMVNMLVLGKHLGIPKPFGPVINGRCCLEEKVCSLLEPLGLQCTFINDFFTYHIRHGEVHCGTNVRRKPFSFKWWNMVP

COC1=C(N)C(=O)c2ncccc2C1=O
IC50: inactive
